Measured values: ChEMBL document CHEMBL3867488 (ACS Med Chem Lett, 2016)

How the values were obtained:
[1] = biological target: T1, Oxysterols receptor LXR-beta (Homo sapiens, UniProt P55055); test: Agonist activity at LXR-beta in human HeLa cells assessed as induction of ABCA1 by beta-galactosidase/luciferase reporter gene assay; assay type: cell-based
T1 sequence (P55055 whole entry): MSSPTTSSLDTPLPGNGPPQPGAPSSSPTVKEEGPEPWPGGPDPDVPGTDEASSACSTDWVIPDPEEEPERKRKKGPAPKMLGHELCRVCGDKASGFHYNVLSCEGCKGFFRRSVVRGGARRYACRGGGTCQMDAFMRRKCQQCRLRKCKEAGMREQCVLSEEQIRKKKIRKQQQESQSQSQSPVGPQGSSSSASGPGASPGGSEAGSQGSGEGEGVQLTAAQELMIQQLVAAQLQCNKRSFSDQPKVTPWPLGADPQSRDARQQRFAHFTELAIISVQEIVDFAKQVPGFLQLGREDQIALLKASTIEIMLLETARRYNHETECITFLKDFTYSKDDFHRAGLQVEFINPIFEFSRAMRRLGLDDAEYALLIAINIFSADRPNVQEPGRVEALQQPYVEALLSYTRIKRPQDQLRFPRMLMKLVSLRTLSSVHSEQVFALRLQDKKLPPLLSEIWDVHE
Outline: (§1)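 HeLa cells carrying endogenous LXRα and LXRβ receptors, transfected with an ABCA1 LXREx3 reporter construct; agonist-driven reporter induction measured.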

[2] = biological target: T2, Nuclear receptor subfamily 1 group I member 2 (Homo sapiens, UniProt O75469); test: Agonist activity at human PXR expressed in human HepG2 cells assessed as induction of CYP3A4 measured after 24 hrs by AlamarBlue dye-based luciferase reporter gene assay relative to control; assay type: cell-based; conditions: hepg2, 24 h
T2 sequence (O75469 whole entry): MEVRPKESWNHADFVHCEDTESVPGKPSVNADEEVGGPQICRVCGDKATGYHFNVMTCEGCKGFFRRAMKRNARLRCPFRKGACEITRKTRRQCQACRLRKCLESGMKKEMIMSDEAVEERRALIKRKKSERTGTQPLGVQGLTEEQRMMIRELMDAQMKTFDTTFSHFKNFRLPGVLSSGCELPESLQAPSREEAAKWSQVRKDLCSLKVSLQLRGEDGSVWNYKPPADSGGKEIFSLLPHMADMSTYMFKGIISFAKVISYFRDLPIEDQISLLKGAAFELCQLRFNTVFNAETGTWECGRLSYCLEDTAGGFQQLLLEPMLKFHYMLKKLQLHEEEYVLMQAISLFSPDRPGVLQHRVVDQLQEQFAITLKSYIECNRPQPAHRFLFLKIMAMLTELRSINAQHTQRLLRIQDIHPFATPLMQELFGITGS

[3] = Effect on plasma triglyceride level in cynomolgus monkey at 1 mg/kg, po qd administered via gavage for 14 days measured after 24 hrs of last-dose relative to base line; assay type: ADME, organism-based, Macaca fascicularis; conditions: in vivo
Outline: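 Cynomolgus monkeys dosed daily for 14 days. On day 14, plasma drug concentration was taken 5 h post-dose. Plasma triglycerides were expressed as % elevation over baseline, with significance tested by ANOVA (p < 0.05).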

[4] = Agonist activity at LXR-beta in cynomolgus monkey whole blood assessed as ABCA1 gene induction by measuring ABCA1 mRNA level after 4 hrs by SYBR-Green dye-based Q-PCR analysis; assay type: tissue-based; conditions: Macaca fascicularis
[5] = test system: Cynomolgus monkey; test: In vivo agonist activity at LXR-beta in cynomolgus monkey assessed as ABCG1 gene induction by measuring total RNA level at 0.3 mg/ kg, po qd administered via gavage for 14 days measured 5 to 6 hrs post-dose; assay type: functional, Macaca fascicularis
Outline: (§2)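 Cynomolgus monkeys dosed daily for 14 days. ABCG1 mRNA induction measured in blood cells on day 14 and expressed as fold change. Plasma drug concentration taken about 5 h post-dose. Plasma triglycerides also measured against baseline, with significance by ANOVA.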

[6] = Half life in cynomolgus monkey at 3 mg/kg, iv administered as 10 mins infusion by LC/MS/MS analysis; assay type: ADME, organism-based, Macaca fascicularis; conditions: in vivo
[7] = biological target: T1, Oxysterols receptor LXR-beta; test: Agonist activity at human LXR-beta expressed in African green monkey CV1 cells measured after 18 to 20 hrs by luciferase reporter gene assay; assay type: cell-based, CV-1
[8] = Effect on plasma triglyceride level in cynomolgus monkey at 0.3 mg/kg, po qd administered via gavage for 14 days measured after 24 hrs of last-dose relative to base line; assay type: ADME, organism-based, Macaca fascicularis; conditions: in vivo
Outline: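 Cynomolgus monkeys dosed for 14 days, with groups at 0.1, 0.3 and 1 mg/kg. Plasma triglycerides expressed as percent change over baseline, with significance by ANOVA. Plasma drug exposure sampled 5 h post-dose. ABCG1 induction in blood cells monitored in the same animals.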

[9] = biological target: T3, Oxysterols receptor LXR-beta (Homo sapiens) (UniProt P55055); test: Agonist activity at LXR-beta in human HeLa cells assessed as induction of ABCA1 by beta-galactosidase/luciferase reporter gene assay relative to control; assay type: cell-based; outline: as §1
T3 sequence (whole entry): T1 sequence (P55055 whole entry)

[10] = biological target: Alpha-1-acid glycoprotein 1 (Homo sapiens, UniProt P02763); test: Binding affinity to human alpha-1-AGP at 1 uM measured after 4 hrs by equilibrium dialysis method relative to control; assay type: ADME; conditions: isolated protein, 4 h, 1 µM
Alpha-1-acid glycoprotein 1, sequence (P02763 whole entry): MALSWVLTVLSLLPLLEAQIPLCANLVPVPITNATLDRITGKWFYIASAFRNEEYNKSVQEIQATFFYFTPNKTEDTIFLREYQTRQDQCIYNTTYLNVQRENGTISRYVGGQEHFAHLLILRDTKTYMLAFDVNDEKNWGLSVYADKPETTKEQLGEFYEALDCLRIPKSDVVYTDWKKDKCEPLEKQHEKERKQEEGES

[11] = test system: Cynomolgus monkey; test: In vivo agonist activity at LXR-beta in cynomolgus monkey assessed as ABCG1 gene induction by measuring total RNA level at 1 mg/kg, po qd administered via gavage for 14 days measured after 5 to 6 hrs of last-dose relative to control; assay type: functional, Macaca fascicularis; outline: as §2
[12] = test system: Cynomolgus monkey; test: In vivo agonist activity at LXR-beta in cynomolgus monkey assessed as ABCG1 gene induction by measuring total RNA level at 0.1 mg/ kg, po qd administered via gavage for 14 days measured 5 to 6 hrs post-dose; assay type: functional, Macaca fascicularis; outline: as §2
[13] = biological target: T2, Nuclear receptor subfamily 1 group I member 2; test: Agonist activity at human PXR expressed in human HepG2 cells assessed as induction of CYP3A4 measured after 24 hrs by AlamarBlue dye-based luciferase reporter gene assay; assay type: cell-based
[14] = biological target: Albumin (Homo sapiens, UniProt P02768); test: Binding affinity to human serum albumin at 1 uM measured after 4 hrs by equilibrium dialysis method relative to control; assay type: ADME; conditions: isolated protein, 4 h, 1 µM
Albumin, sequence (P02768 whole entry): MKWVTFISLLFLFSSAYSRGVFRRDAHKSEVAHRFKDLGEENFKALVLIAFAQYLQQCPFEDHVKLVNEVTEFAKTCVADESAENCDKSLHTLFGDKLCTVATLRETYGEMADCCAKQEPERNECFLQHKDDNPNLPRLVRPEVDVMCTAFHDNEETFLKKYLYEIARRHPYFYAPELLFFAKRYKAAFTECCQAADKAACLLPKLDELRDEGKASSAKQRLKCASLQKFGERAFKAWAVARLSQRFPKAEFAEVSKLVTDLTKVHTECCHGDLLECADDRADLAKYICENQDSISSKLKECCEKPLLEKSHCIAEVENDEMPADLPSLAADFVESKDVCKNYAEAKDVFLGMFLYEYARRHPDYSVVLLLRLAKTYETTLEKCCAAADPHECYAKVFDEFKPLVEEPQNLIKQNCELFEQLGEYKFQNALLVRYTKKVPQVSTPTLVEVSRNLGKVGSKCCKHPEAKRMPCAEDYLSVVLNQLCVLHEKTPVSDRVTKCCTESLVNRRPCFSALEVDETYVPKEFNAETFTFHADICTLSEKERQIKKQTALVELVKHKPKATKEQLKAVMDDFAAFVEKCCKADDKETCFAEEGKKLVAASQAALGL

[15] = biological target: T4, Oxysterols receptor LXR-alpha (Homo sapiens, UniProt Q13133); test: Agonist activity at human LXR-alpha expressed in African green monkey CV1 cells measured after 18 to 20 hrs by luciferase reporter gene assay relative to pan agonist 1-(2,4-difluorobenzyl)-2-oxo-6-(4-phenoxyphenyl)-4-(trifluoromethyl)-1,2-dihydropyridine-3-carbonitrile; assay type: cell-based; conditions: CV-1, human; read-out: Efficacy
T4 sequence (Q13133 whole entry): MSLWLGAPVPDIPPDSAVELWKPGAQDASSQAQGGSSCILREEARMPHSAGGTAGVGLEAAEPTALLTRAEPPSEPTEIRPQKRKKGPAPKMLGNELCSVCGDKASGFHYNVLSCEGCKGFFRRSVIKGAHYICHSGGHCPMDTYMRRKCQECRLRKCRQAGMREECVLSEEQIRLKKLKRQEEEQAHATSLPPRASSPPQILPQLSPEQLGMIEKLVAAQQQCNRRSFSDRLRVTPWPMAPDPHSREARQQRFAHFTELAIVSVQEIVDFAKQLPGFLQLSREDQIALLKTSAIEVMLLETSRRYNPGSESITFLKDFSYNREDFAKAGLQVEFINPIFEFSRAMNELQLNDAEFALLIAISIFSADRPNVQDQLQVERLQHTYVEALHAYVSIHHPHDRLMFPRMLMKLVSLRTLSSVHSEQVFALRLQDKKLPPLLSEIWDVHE

Which results are given for `CC(C)(O)c1cn(-c2ccc(-c3cc(F)c(CO)c(S(C)(=O)=O)c3)cc2F)c(C(C)(C)c2c(Cl)cccc2Cl)n1` [BMS-852927]?
EC50 [1]: 0.6 nM; Activity [2]: 108%; Activity [3]: 10%; EC50 [4]: 5 nM; fold change (FC) [5]: 15; t1/2 [6]: 12 h; EC50 [7]: 24 nM; Activity [8]: 8%; Efficacy [9]: 29%; PB [10]: 97.3%; fold change (FC) [11]: 11; fold change (FC) [12]: 4.7; EC50 [13]: 1000 nM; PB [14]: 96.6%; Emax [15]: 20%
